Reference: ChEMBL document CHEMBL1123492, “Carboxyl-modified amino acids and peptides as protease inhibitors” (J Med Chem, 1986)

What was measured:
[1] = system: NCC(=O)NC(Cc1ccccc1)C(=O)Nc1ccc([N+](=O)[O-])cc1; experiment: Michaelis constant against Dipeptidyl aminopeptidase 1
Method in brief: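 Cathepsin C diluted 1:200 daily in ice-cold 50 mM citrate pH 5 with 10 mM cysteamine. Gly-Phe p-nitroanilide hydrolysis at 37 °C read at 405 nm (Δε 9900 M⁻¹ cm⁻¹), started by adding substrate to prewarmed enzyme/inhibitor. Irreversible inhibition: enzyme preincubated with varied inhibitor levels, aliquots diluted into substrate over time. k_app from ln(% activity) vs time; Ki and k2 from 1/k_app vs 1/[I].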

[2] = Michaelis constant against leucine aminopeptidase-C
[3] = Michaelis constant against Leucine aminopeptidase-M

Row | Km [2] | Km [3] | Molecule | Km [1]
1 | – | – | Dipeptidyl peptidase 1 (Homo sapiens), P53634 | 3.1 mM
2 | 2100 µM | 600 µM | CC(C)C[C@H](N)C(=O)Nc1ccc([N+](=O)[O-])cc1 | –
